Reference: ChEMBL document CHEMBL1147931, “3-(3,4,5-Trimethoxyphenyl)-1-oxo-2-propene: a novel pharmacophore displaying potent multidrug resistance reversal and selective cytotoxicity” (Bioorg Med Chem, 2007)
Calls of active or inactive are those of the source. The rule behind the calls is not given here.

Experiments:
HSC-2 [1] = test: Cytotoxicity against HSC2 cells; type: functional; details: Homo sapiens
Outline: (§1)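 Adherent cells pre-cultured 24 h in DMEM with 10% […] FBS, humidified 5% CO2, then exposed to a range of compound concentrations. Cells washed once with PBS, incubated 4 h in fresh medium with MTT, lysed in DMSO, viable cells read at 540 nm. CC50 from dose-response curves, average of two independent determinations.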

HL-60 [2] = test: Cytotoxicity against human HL60 cells; type: functional
Outline: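 HL-60 cells grown in RPMI1640 plus 10% FBS in humidified 5% CO2, exposed to a range of compound concentrations. Viable cells counted by trypan blue exclusion. CC50 from dose-response curves, average of two independent determinations.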

HSC-4 = test: Cytotoxicity against HSC4 cells; type: functional; details: Homo sapiens; outline: as §1
[3] = Cytotoxicity against HPC cells; type: cell-based; details: human; outline: as §1
HSC-3 = test: Cytotoxicity against HSC3 cells; type: functional; details: Homo sapiens; outline: as §1
HL-60 [4] = test: Effect on apoptosis in human HL60 cells assessed as increase in caspase 8 activation above 8 uM after 4 hrs; type: functional, cell-based
HL-60 [5] = test: Effect on apoptosis in human HL60 cells assessed as increase in caspase 3 activation above 8 uM after 4 hrs; type: functional, cell-based
HSC-2 [6] = test: Effect on apoptosis in HSC2 cells assessed as increase in caspase 9 activation at 32 uM after 4 hrs; type: functional, cell-based; details: Homo sapiens
Outline: (§2)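 HSC-2 cells (2×10^6) grown in DMEM with 10% FBS in humidified 5% CO2, incubated 4 h with 4, 8, 16 or 32 µM compound; actinomycin D 1 µg/mL as positive control. Lysate (200 µg protein) incubated 2 h at 37 °C with DEVD-pNA (caspase-3), IETD-pNA (caspase-8) or LEHD-pNA (caspase-9); released pNA read at 405 nm. Mean of 2–3 experiments.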

HSC-2 [7] = test: Effect on apoptosis in HSC2 cells assessed as increase in caspase 3 activation at 8 uM after 4 hrs; type: functional, cell-based; details: Homo sapiens; outline: as §2
HL-60 [8] = test: Effect on apoptosis in human HL60 cells assessed as increase in caspase 9 activation above 8 uM after 4 hrs; type: functional, cell-based
[9] = Cytotoxicity against HGF cells; type: cell-based; details: human; outline: as §1
[10] = Cytotoxicity against HPLF cells; type: cell-based; details: human; outline: as §1
HSC-2 [11] = test: Effect on apoptosis in HSC2 cells assessed as increase in caspase 8 activation at 32 uM after 4 hrs; type: functional, cell-based; details: Homo sapiens; outline: as §2
HSC-2 [12] = test: Effect on apoptosis in HSC2 cells assessed as increase in caspase 3 activation at 32 uM after 4 hrs; type: functional, cell-based; details: Homo sapiens; outline: as §2
HL-60 [13] = test: Effect on apoptosis in human HL60 cells assessed as increase in caspase 3 activation at 4 uM after 4 hrs; type: functional, cell-based

Compound	CC50 (HSC-2 [1])	CC50 (HL-60 [2])	CC50 (HSC-4)	CC50 [3]	CC50 (HSC-3)	Activity (HL-60 [4])	Activity (HL-60 [5])	Activity (HSC-2 [6])	Activity (HSC-2 [7])	Activity (HL-60 [8])	CC50 [9]	CC50 [10]	Activity (HSC-2 [11])	Activity (HSC-2 [12])	Activity (HL-60 [13])
COc1cc(/C=C/C(=O)/C=C/c2ccc([N+](=O)[O-])cc2)cc(OC)c1OC	< 3.1 µM	6.4 µM	3.8 µM	94 µM	5.7 µM	Active	Active	Active	Active	Active	16 µM	106 µM	–	–	–
COc1ccc(/C=C/C(=O)/C=C/c2ccc([N+](=O)[O-])cc2)cc1	6.3 µM	25 µM	12 µM	141 µM	16 µM	–	–	–	–	–	81 µM	193 µM	–	–	–
COc1cc(/C=C2\CC/C(=C\c3cc(OC)c(OC)c(OC)c3)C2=O)cc(OC)c1OC	19 µM	21 µM	58 µM	247 µM	89 µM	–	–	–	–	–	240 µM	281 µM	–	–	–
N[C@@H](Cc1ccc(N(CCCl)CCCl)cc1)C(=O)O [MELPHALAN]	35 µM	6 µM	81 µM	> 200 µM	115 µM	–	–	–	–	–	> 200 µM	> 200 µM	–	–	–
COc1ccc(/C=C2\CCC/C(=C\c3ccc([N+](=O)[O-])cc3)C2=O)cc1	–	–	> 400 µM	–	–	–	–	–	–	–	–	–	–	–	–
COc1cc(/C=C2\CCCCCC2=O)cc(OC)c1OC	214 µM	31 µM	269 µM	277 µM	200 µM	–	–	–	–	–	262 µM	291 µM	–	–	–
COc1cc(/C=C2\CCC/C(=C\c3ccc([N+](=O)[O-])cc3)C2=O)cc(OC)c1OC	–	–	1.5 µM	–	–	–	–	inactive	–	–	–	–	Active	Active	Active
COc1cc(/C=C2\CCCC/C(=C\c3cc(OC)c(OC)c(OC)c3)C2=O)cc(OC)c1OC	113 µM	46 µM	67 µM	276 µM	132 µM	–	–	–	–	–	229 µM	250 µM	–	–	–
COc1cc(/C=C/C(C)=O)cc(OC)c1OC	55 µM	47 µM	41 µM	188 µM	72 µM	–	–	–	–	–	159 µM	263 µM	–	–	–
COc1cc(/C=C2\CCC/C(=C\c3cc(OC)c(OC)c(OC)c3)C2=O)cc(OC)c1OC	34 µM	46 µM	36 µM	285 µM	62 µM	–	–	–	–	–	335 µM	388 µM	–	–	–
COc1cc(/C=C2\CCCC/C(=C\c3ccc([N+](=O)[O-])cc3)C2=O)cc(OC)c1OC	116 µM	266 µM	100 µM	198 µM	279 µM	–	–	–	–	–	256 µM	370 µM	–	–	–
